The source made the active and inactive calls. The rule behind the calls is not given here.
Legend:
Staphylococcus aureus = assay: Antibacterial activity against Staphylococcus aureus after 20 hrs by double dilution method; assay type: functional, organism-based
Outline: (§1)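 Broth doubling-dilution assay against E. coli, S. aureus, C. albicans and B. subtilis, with chloramphenicol as positive control.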

Bacillus subtilis = assay: Antibacterial activity against Bacillus subtilis after 20 hrs by double dilution method; assay type: functional, organism-based; outline: as §1
HCT-116 = assay: Cytotoxicity against human HCT116 cells; assay type: functional, cell-based
Outline: (§2)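 HeLa, BEL-7402, HEK-293, HCT-116 and A549 lines tested by MTT or SRB method, with doxorubicin as positive control.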

Bel-7402 = assay: Cytotoxicity against human Bel7402 cells; assay type: functional, cell-based; outline: as §2
HEK293 = assay: Cytotoxicity against human HEK293 cells; assay type: functional, cell-based; outline: as §2
HeLa = assay: Cytotoxicity against human HeLa cells; assay type: functional, cell-based; outline: as §2
Escherichia coli = assay: Antibacterial activity against Escherichia coli after 20 hrs by double dilution method; assay type: functional, organism-based; outline: as §1
Candida albicans = assay: Antifungal activity against Candida albicans by double dilution method; assay type: functional, organism-based; outline: as §1
HepG2 [1] = assay: Lipid lowering activity in human HepG2 cells assessed as reduction in oleic acid-induced triglyceride level at 2.5 to 10 uM after 24 hrs by oil red O staining based spectrophotometric method; assay type: functional, cell-based
HepG2 [2] = assay: Cytotoxicity against human HepG2 cells assessed as reduction in cell viability at 20 uM after 20 hrs by MTT assay; assay type: cell-based; conditions: hepg2, 20 h
Outline: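 HepG2 grown in high-glucose DMEM with 10% FBS at 37 °C, 5% CO2. Once confluent, incubated 20 h with compound. Medium then replaced with fresh medium containing 10% sterile-filtered MTT for 4 h. Formazan dissolved in isopropanol, absorbance read at 570 nm with 630 nm reference. Viability expressed as % of blank wells. Means ± SEM of at least three experiments.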

A549 = assay: Cytotoxicity against human A549 cells; assay type: functional, cell-based; outline: as §2
HepG2 [3] = assay: Lipid lowering activity in human HepG2 cells assessed as reduction in oleic acid-induced lipid accumulation at 2.5 to 10 uM after 24 hrs by oil red O staining based spectrophotometric method; assay type: functional, cell-based
Outline: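 HepG2 in high-glucose DMEM/10% FBS at 37 °C, 5% CO2, grown to 90% confluence. Treated 24 h with compound (2.5, 5.0, 10.0 μM) or simvastatin 10 μM in high-glucose DMEM plus 100 μM oleic acid. Blank was serum-free DMEM alone, negative control OA alone. Neutral lipid by oil-red O staining, read spectrophotometrically at 358 nm. Means ± SEM, ≥3 experiments.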

HepG2 [4] = assay: Lipid lowering activity in human HepG2 cells assessed as reduction in oleic acid-induced intracellular cholesterol level at 2.5 to 10 uM after 24 hrs […]; assay type: functional, cell-based
Outline: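 HepG2 at 90% confluence treated 24 h with compound (2.5, 5.0, 10.0 μM) or simvastatin 10 μM in high-glucose DMEM containing 100 μM oleic acid. Blank was serum-free DMEM, OA-only as negative control. Intracellular total cholesterol and triglyceride measured with commercial kits per manufacturer. Means ± SEM of at least three experiments.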

| SMILES | Activity (Staphylococcus aureus) | Activity (Bacillus subtilis) | Activity (HCT-116) | Activity (Bel-7402) | Activity (HEK293) | Activity (HeLa) | Activity (Escherichia coli) | Activity (Candida albicans) | Activity (HepG2 [1]) | Activity (HepG2 [2]) | Activity (A549) | Activity (HepG2 [3]) | Activity (HepG2 [4]) |
| --- | --- | --- | --- | --- | --- | --- | --- | --- | --- | --- | --- | --- | --- |
| CCC[C@@H]1C/C=C(\C)C(=O)CC(=O)N[C@H](Cc2ccccc2)C(=O)N2CCC[C@H]2C(=O)O1 | inactive | inactive | inactive | inactive | inactive | inactive | inactive | inactive | Active | Non-Toxic | inactive | Active | Active |
| CCC[C@@H]1C/C=C(\C)C(=O)CC(=O)N[C@H](Cc2ccccc2)C(=O)N2CCC[C@@H]2C(=O)O1 | inactive | inactive | inactive | inactive | inactive | inactive | inactive | inactive | – | – | inactive | – | – |
